Results reported in ChEMBL document CHEMBL2321857, “Synthesis, topoisomerase-targeting activity and growth inhibition of lycobetaine analogs” (Bioorg Med Chem, 2013).
Active and inactive are the calls of the source. The calls are words filed in the database; no cut-off is given here.

Legend:
[1] = target: T1, DNA topoisomerase 1 (Homo sapiens) (UniProt P11387); assay: Inhibition of human recombinant topoisomerase 1-mediated relaxation of supercoiled pUC18 plasmid DNA in human MCF7 cells nuclear extracts at 10 uM after 30 mins by ethidium bromide staining based gel electrophoresis analysis; type: cell-free
T1 sequence (whole entry): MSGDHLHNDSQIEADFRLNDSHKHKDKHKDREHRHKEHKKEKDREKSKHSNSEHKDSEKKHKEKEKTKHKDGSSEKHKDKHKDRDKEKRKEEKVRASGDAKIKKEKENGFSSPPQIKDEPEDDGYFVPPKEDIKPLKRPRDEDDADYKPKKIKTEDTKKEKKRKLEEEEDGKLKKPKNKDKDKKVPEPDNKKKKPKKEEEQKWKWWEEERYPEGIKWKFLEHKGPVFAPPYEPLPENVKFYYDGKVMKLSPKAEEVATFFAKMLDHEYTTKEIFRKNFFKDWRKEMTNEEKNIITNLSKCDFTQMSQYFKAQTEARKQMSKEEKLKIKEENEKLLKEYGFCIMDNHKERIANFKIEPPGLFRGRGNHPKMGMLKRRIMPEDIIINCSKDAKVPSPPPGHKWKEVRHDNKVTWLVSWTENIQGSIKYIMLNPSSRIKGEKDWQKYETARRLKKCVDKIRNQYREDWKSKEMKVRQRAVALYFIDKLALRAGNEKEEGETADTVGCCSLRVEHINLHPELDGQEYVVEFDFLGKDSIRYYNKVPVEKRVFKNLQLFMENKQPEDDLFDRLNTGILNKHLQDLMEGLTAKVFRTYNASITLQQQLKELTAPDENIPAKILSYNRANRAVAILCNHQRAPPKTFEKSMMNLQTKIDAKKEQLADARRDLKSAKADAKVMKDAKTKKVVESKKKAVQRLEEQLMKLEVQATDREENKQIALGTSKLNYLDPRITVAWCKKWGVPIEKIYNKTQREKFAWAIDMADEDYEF
In short: (§1)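 Topo I activity came from MCF-7 nuclear extract (0.3 µL) acting on 250 ng supercoiled pUC18. Buffer: 10 mM Tris/HCl pH 7.9, 50 mM KCl, 10 mM MgCl2, 0.5 mM DTT, 0.5 mM EDTA, 0.03 mg/mL BSA, no ATP. Incubation 30 min at 37 °C. Stopped with SDS, then proteinase K digest. Run on 1% agarose TAE gel and stained with ethidium bromide afterward. Scored as lowest inhibiting concentration from 10, 30, 50 or 100 µM.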

[2] = Growth inhibition of human GXF251L cells after 72 hrs by SRB assay; type: functional; settings: GXF 251L
In short: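 GXF251L gastric xenograft-derived cells in RPMI-1640 with 10% FCS were seeded at 6000 cells/well and grown 24 h. They were then exposed 72 h in serum-containing medium with 1% DMSO final. Cells were fixed with TCA for 1 h at 4 °C and stained with 0.4% SRB. Dye was dissolved in 10 mM Tris pH 10.5 and read at 570 nm. IC50 vs DMSO control; three independent experiments.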

[3] = target: DNA topoisomerase 2-beta (Homo sapiens) (UniProt Q02880); assay: Inhibition of human recombinant topoisomerase 2beta-mediated decatenation of kDNA at 30 uM after 60 mins by ethidium bromide staining based gel electrophoresis analysis
In short: (§2)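 Recombinant human topo IIα or IIβ (40 ng) was incubated with 200 ng Crithidia kDNA. Buffer: 50 mM Tris/HCl pH 7.9, 120 mM KCl, 10 mM MgCl2, 1 mM ATP, 0.5 mM DTT, 0.5 mM EDTA, 0.03 mg/mL BSA. Incubation 60 min at 37 °C. Stopped with proteinase K/SDS, digested 30 min, run on 1% agarose and stained with ethidium bromide. Decatenated minicircle signal as T/C% vs DMSO; three experiments.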

[4] = target: DNA topoisomerase 2-alpha (Homo sapiens) (UniProt P11388); assay: Inhibition of human recombinant topoisomerase 2alpha-mediated decatenation of kDNA at 50 uM after 60 mins by ethidium bromide staining based gel electrophoresis analysis; in short: as §2
[5] = target: DNA topoisomerase 2-beta (Homo sapiens) (UniProt Q02880); assay: Inhibition of human recombinant topoisomerase 2beta-mediated decatenation of kDNA at 100 uM after 60 mins by ethidium bromide staining based gel electrophoresis analysis; in short: as §2
[6] = target: DNA topoisomerase 2-alpha (Homo sapiens) (UniProt P11388); assay: Inhibition of human recombinant topoisomerase 2alpha-mediated decatenation of kDNA at 100 uM after 60 mins by ethidium bromide staining based gel electrophoresis analysis; in short: as §2
[7] = target: DNA topoisomerase 2-alpha (Homo sapiens) (UniProt P11388); assay: Inhibition of human recombinant topoisomerase 2alpha-mediated decatenation of kDNA up to 50 uM after 60 mins by ethidium bromide staining based gel electrophoresis analysis; in short: as §2
[8] = target: T1, DNA topoisomerase 1 (Homo sapiens); assay: Inhibition of human recombinant topoisomerase 1-mediated relaxation of supercoiled pUC18 plasmid DNA in human MCF7 cells nuclear extracts at 100 uM after 30 mins by ethidium bromide staining based gel electrophoresis analysis; type: cell-free; in short: as §1
[9] = target: DNA topoisomerase 2-beta (Homo sapiens) (UniProt Q02880); assay: Inhibition of human recombinant topoisomerase 2beta-mediated decatenation of kDNA up to 50 uM after 60 mins by ethidium bromide staining based gel electrophoresis analysis; in short: as §2
[10] = target: T1, DNA topoisomerase 1 (Homo sapiens); assay: Inhibition of human recombinant topoisomerase 1-mediated relaxation of supercoiled pUC18 plasmid DNA in human MCF7 cells nuclear extracts at 50 uM after 30 mins by ethidium bromide staining based gel electrophoresis analysis; type: cell-free; in short: as §1
[11] = target: DNA topoisomerase 2-beta (Homo sapiens) (UniProt Q02880); assay: Inhibition of topoisomerase 2beta in human A431 cells assessed as DNA peak fractions level after 1 hr by ICE assay; type: cell-based; settings: A-431
In short: (§3)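 A431 cells were grown 72 h, then treated 1 h serum-free (10–100 µM; 1% DMSO control). Cells were lysed in sarkosyl TE buffer, and lysate was spun on a CsCl step gradient at 100,000 × g for 24 h at 20 °C. Fractions were measured by A260 and slot-blotted. Topo I, IIα or IIβ was immunodetected by chemiluminescence and expressed as T/C% per DNA content. Three experiments.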

[12] = target: DNA topoisomerase 2-alpha (Homo sapiens) (UniProt P11388); assay: Inhibition of topoisomerase 2alpha in human A431 cells assessed as DNA peak fractions level after 1 hr by ICE assay; type: cell-based; settings: A-431; in short: as §3
[13] = target: T1, DNA topoisomerase 1 (Homo sapiens); assay: Stabilization of topoisomerase 1/DNA complex in human A431 cells; type: cell-based; settings: A-431; in short: as §3

DNA topoisomerase 2-beta (Homo sapiens), sequence (Q02880 whole entry): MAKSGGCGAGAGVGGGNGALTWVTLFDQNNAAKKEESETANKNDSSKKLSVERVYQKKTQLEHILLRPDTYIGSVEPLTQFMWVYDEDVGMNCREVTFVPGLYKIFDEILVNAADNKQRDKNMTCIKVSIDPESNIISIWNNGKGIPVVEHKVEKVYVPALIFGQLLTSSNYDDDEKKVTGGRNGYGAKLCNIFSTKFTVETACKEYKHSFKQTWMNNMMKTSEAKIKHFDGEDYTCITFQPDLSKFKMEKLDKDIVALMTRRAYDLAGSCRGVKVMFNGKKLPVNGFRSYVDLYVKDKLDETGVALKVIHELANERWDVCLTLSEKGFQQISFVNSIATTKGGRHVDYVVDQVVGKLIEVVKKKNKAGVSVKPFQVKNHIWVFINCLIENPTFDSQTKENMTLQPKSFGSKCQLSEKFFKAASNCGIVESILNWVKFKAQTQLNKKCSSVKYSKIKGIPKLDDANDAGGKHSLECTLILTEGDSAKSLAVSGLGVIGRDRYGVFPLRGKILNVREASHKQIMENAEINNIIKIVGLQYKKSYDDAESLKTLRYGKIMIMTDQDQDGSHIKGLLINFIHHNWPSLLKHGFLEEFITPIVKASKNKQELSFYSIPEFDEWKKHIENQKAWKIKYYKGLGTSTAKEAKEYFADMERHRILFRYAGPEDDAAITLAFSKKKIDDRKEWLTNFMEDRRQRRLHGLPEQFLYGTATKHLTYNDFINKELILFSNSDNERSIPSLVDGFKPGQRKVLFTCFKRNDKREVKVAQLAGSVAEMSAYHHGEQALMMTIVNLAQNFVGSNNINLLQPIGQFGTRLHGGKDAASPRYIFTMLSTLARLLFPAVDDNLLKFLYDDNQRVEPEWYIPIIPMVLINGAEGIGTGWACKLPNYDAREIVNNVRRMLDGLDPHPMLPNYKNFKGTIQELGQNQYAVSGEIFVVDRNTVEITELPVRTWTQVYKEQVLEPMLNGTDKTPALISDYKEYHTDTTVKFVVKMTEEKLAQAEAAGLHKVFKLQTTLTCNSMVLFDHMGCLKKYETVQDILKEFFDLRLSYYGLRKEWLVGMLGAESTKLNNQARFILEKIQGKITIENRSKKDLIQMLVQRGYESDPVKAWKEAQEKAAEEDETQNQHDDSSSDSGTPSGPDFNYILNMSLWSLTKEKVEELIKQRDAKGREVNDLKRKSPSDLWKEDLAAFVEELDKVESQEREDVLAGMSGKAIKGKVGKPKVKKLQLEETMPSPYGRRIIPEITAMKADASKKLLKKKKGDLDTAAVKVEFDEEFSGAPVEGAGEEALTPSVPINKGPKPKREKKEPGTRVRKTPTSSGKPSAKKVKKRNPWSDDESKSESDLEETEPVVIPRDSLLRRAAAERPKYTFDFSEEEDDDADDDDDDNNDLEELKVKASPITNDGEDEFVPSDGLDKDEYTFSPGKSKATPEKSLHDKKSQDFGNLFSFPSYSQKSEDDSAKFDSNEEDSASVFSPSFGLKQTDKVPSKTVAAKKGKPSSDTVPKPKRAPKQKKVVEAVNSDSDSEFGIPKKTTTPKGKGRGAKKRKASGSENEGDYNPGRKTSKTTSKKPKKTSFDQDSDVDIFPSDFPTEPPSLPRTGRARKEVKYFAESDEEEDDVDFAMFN
DNA topoisomerase 2-alpha (Homo sapiens), sequence (P11388 whole entry): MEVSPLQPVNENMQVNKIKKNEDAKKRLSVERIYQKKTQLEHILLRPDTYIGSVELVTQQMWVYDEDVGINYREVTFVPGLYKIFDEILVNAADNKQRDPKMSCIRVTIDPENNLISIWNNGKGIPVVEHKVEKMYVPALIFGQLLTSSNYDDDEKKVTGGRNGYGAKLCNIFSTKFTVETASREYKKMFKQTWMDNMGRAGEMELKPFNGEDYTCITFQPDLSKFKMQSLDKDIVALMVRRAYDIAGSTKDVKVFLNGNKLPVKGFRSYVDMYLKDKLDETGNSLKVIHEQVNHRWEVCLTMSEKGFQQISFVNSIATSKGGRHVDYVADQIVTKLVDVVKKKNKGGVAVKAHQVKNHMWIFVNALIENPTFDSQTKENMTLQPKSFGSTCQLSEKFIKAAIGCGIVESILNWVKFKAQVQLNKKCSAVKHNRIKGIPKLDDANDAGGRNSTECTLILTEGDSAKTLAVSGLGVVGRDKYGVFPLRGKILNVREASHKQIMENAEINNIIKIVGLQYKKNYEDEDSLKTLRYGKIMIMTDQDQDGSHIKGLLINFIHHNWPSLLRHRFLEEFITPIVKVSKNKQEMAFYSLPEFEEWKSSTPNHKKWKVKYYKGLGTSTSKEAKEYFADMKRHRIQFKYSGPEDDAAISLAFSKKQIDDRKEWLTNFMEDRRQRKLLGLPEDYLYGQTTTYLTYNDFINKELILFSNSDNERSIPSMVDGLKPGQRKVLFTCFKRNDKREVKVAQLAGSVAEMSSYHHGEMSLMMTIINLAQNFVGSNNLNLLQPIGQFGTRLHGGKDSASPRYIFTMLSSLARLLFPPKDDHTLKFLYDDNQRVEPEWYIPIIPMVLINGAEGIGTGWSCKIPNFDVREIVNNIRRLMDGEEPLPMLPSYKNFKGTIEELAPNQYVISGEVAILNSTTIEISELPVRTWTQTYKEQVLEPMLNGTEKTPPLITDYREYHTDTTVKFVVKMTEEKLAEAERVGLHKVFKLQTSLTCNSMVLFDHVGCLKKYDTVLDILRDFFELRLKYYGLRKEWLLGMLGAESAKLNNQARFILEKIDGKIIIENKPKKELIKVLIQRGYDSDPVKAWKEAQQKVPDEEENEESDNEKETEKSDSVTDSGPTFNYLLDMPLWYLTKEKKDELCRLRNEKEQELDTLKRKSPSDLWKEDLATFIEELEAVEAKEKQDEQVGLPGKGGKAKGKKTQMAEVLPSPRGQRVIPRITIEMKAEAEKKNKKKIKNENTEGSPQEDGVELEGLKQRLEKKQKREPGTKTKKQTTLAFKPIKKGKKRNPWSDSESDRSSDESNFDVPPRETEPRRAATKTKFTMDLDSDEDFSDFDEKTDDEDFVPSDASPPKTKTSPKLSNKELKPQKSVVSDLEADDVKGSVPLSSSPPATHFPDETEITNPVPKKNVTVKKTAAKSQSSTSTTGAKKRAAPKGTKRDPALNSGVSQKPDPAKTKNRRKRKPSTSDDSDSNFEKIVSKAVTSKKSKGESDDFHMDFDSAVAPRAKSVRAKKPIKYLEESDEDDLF

SMILES | inhibition [1] | inhibition [8] | IC50 [2] [µM] | further results
COc1ccc2c(c1)c1cc3c(cc1c[n+]2C)OCO3 | Active |  | 0.9 | inhibition [3]: Active; inhibition [4]: Active
C[n+]1cc2cc3c(cc2c2cc(O)ccc21)OCO3 | Active |  | 1.6 | inhibition [3]: Active; inhibition [4]: Active
C[n+]1cc2cc3c(cc2c2ccccc21)OCO3 | Active |  | 1.9 | inhibition [7]: inactive; inhibition [9]: inactive
COc1ccc2c(c1)c1cc(OC)c(OC)cc1c[n+]2C | Active |  | 7.8 | inhibition [6]: Active
COc1cc2c[n+](C)c3ccc(O)cc3c2cc1OC |  |  | 18.8 | inhibition [5]: inactive; inhibition [6]: inactive; inhibition [10]: Active
Oc1cc2c3c(c1)c1cc4c(cc1c[n+]3CC2)OCO4 [LYCOBETAINE] | Active |  | 3.2 | inhibition [11]: Dose-dependent effect; inhibition [3]: Active; inhibition [4]: Active; inhibition [12]: Dose-dependent effect; Activity [13]: inactive
c1ccc2c(c1)ncc1cc3c(cc12)OCO3 [TRISPHAERIDINE] |  | inactive | 12 | 

More lines, main results first:

inhibition [1] | inhibition [8] | SMILES | IC50 [2] [µM] | further results
Active |  | COc1ccc2c(c1)c[n+](C)c1ccc(O)cc21 | 5.4 | inhibition [5]: inactive; inhibition [6]: inactive
 | inactive | COc1ccc2c[n+](C)c3ccc(O)cc3c2c1 | 8.4 | inhibition [7]: inactive; inhibition [9]: inactive
 | inactive | Oc1ccc2ncc3cc4c(cc3c2c1)OCO4 | 17.3 | 
 | inactive | COc1ccc2ncc3cc4c(cc3c2c1)OCO4 | 12.1 | 
 | inactive | COc1cc2cnc3ccc(O)cc3c2cc1OC | 26 | 
 | inactive | COc1ccc2c(cnc3ccc(O)cc32)c1 | > 50 | 
 | inactive | COc1ccc2ncc3cc(OC)c(OC)cc3c2c1 | 41.1 | 
Active |  | COc1ccc2c(c1)c1ccccc1c[n+]2C | 4 | inhibition [5]: Active; inhibition [6]: Active
 | inactive | COc1ccc2cnc3ccc(O)cc3c2c1 | 40.6 | 
